Compound activity: PubChem BioAssay, several laboratories
Most compounds without a hit are left out; they make up all but 2.3% or so of the library.
ASAP1 inh = ASAP1 ArfGAP inhibition | ASAP1-stimulated ARF1 GTP hydrolysis, GDP FP detection | inhibition, % at 16.5 µM | 360,000 compounds, 0.19% hits | AID 624377; in the data active = inhibition above about 25%;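 also: 0% = vehicle with enzyme and substrate and 100% = no enzyme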
Target sequence (Q9ULH1 325-724 limits assumed): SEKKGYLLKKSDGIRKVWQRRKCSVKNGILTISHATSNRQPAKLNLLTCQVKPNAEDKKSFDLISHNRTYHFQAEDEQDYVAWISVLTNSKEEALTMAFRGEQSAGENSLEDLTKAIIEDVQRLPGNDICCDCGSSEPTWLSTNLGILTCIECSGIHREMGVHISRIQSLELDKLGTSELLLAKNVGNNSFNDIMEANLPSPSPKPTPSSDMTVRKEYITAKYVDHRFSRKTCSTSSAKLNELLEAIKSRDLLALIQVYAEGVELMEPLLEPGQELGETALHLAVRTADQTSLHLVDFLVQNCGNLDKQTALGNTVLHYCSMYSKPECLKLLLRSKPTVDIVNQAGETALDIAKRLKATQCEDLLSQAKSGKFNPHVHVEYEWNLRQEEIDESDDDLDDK
sPLA2-III inh = Inhibits HGIII-sPLA2 liposome hydrolysis, primary screen | Q9NZ20 | QFRET BODIPY PC-A2 liposome hydrolysis, fluorescence | inhibition, % at 12.2 µM | 370,000 compounds, 0.56% hits;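 active = inhibition above mean plus 3 SD of compounds lying within the high and low control bounds, cut at about 19% in these data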;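 also: 0% = median of test compound wells and 100% = no enzyme DMSO wells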
ARFGAP1 inhibitor = rat ARFGAP1 inhibition; Q62848; Arfgap1-stimulated ARF1 GTP hydrolysis, GDP FP detection; inhibition, % at 16.5 µM; 360,000 compounds, 0.26% hits; AID 651572;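 active = inhibition above a per-plate limit, mean inhibition of low control wells plus 3 SD, cut at about 25% in these data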;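 also: 0% = DMSO wells with enzyme and 100% = wells lacking Arfgap1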
Target sequence (Q62848 1-136 limits assumed): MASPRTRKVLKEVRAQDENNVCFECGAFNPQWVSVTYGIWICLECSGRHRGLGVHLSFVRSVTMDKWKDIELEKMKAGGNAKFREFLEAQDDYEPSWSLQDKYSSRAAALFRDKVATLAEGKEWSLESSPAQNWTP
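Replicates: Single well per compound | Assay system: Truncated rat Arfgap1 GAP domain | Control set: No-Arfgap1 wells (100%) versus DMSO full-reaction wells (0%) | Times: Enzyme reaction 120 min at 25 °C after 20 min preincubation | Reagent: Human ARF1(Δ1-17)-GTP substrate | Measured by: Tracer-displacement fluorescence polarization with EDTA stop, 620/688 nm | Measure: Percent inhibition of Arfgap1-stimulated GTP hydrolysis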
SKKanGAS inh = inhibitors of SKKanGAS S. pyogenes growth in kanamycin (SK-promoter or general growth effect); BacTiter-Glo, 6 h; inhibition, % at 7.5 µM; AID 1662; 300,000 compounds, 1.3% hits;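 active = mean replicate score, as percent of positive control median, at least 50; inconclusive = mean below 50 but one replicate at or above 50; inactive = mean and every replicate below 50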;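 also: strain carries kanamycin resistance gene driven by streptokinase promoter and grows in 40 µg/ml kanamycin; loss of luminescence reflects streptokinase promoter inhibition or plain growth inhibition; 0% = median of DMSO wells and 100% = positive control at its reference dose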
Calb FLC = C. albicans growth modulation with fluconazole | C. albicans CaCi-2 + fluconazole, Alamar Blue growth, 48 h | growth inhibition, % (test concentration not listed) | 300,000 compounds, 0.57% hits | AID 1979;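 active = growth inhibition above about 58% in most replicates, limit read from the data, passing the limit was not always enough; inconclusive = exactly half the replicates above a set limit; inactive = most replicates below a set limit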;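 also: all wells also contain fluconazole at 8 µg/ml as a sub-toxic cotreatment; 0% = median of DMSO wells and 100% = median of geldanamycin control wells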
ASAP1 inh confirm = confirmation of human ASAP1 inhibitors. inhibition, % at 16.5 µM. ASAP1-stimulated Arf1 GTPase, GDP fluorescence polarization. 620 compounds, 37% hits. shares compounds with ASAP1 inh;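 active = mean inhibition over triplicates exceeds the hit threshold derived for the earlier primary screening run, cut at about 25% in these data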
Numbers without * were called inactive; ? = inconclusive; . = no result shown.

SMILES | ASAP1 inh | sPLA2-III inh | ARFGAP1 inhibitor | SKKanGAS inh | Calb FLC | ASAP1 inh confirm
COC(=O)Cn1c(=O)n(CCc2ccccc2)c(=O)c2c3c(sc21)CCCC3 | -2.6 | 7.5 | -4.8 | -6.4 | ? | .
CCn1c(-c2cccnc2)n[nH]c1=S | 2.9 | 5.3 | 4.1 | 11.3 | -2.3 | .
CC(=O)Oc1ccc2ccccc2c1C(NC(=O)Cc1ccccc1)c1ccc(Cl)cc1 (stereo unspecified) | 139.5* | -17.7 | 1.6 | 25.3 | ? | 6.2
CCN1CCN(c2cc(C)c3cc(NC(=O)c4ccc(OC)c(OC)c4)ccc3n2)CC1 | 37.2* | -9.3 | 22.3 | 2.7 | -3.0 | 49.9*
COc1cc2oc3ccc(C#Cc4ccccn4)cc3c(=O)c2cc1OC | 31.0* | 13.3 | -6.5 | 9.4 | 57.4 | 40.1*
CC(=O)Nc1ccc(N2C(=O)CSC2c2c(F)cccc2Cl)cc1 (stereo unspecified) | 27.1* | -0.1 | -12.0 | -0.4 | -2.6 | -1.9
CC1=CCC[C@@H]2[C@]3(CC/C(=C/CO)CO)CO[C@@]2(C1)[C@@H](O)C[C@H]3C | 1.7 | 9.7 | 3.8 | . | . | .
COc1ccc(NC(=O)c2cccc3c(-c4ccc(O)c(OC)c4)coc23)cc1 | 9.4 | -17.6 | 18.9 | . | . | .
O=C(Nc1ccc(F)cc1)OCCN1CCCC12CCC(c1ccccc1)CC2 (stereo unspecified) | . | -4.4 | . | . | . | .
O=C(CNC(=O)c1ccccc1O)N/N=C/c1cc(Br)ccc1OC(=O)/C=C/c1ccco1 | 26.0* | -12.1 | 21.3 | -4.0 | -16.0 | 18.9
O=C(CNC(=O)c1ccc(Cl)cc1Cl)NCCCn1ccnc1 | 28.8* | 9.8 | 5.2 | 3.4 | -4.9 | -3.5
S=c1[nH]nc(-c2cccs2)n1/N=C/c1cn(-c2ccccc2)nc1-c1cccs1 | 0.8 | 1.2 | 1.1 | 28.8 | 4.7 | .
COc1ccc(S[C@]2(C(=O)N3CCOCC3)CC(=O)N(P(=O)(OC)OC)[C@@H]2c2ccc(OC)cc2)cc1 | . | 4.9 | . | . | . | .
O=c1c2ccccc2nc(/C=C/c2ccc([N+](=O)[O-])cc2)n1CCCO | 7.9 | -5.2 | 11.1 | 3.3 | 16.4 | .
O=C(CNC(=O)c1ccc(F)cc1)Nc1ccccc1C(F)(F)F | 25.3* | -2.8 | -11.5 | 3.1 | -0.9 | 0.9
CC(C)N(C(=O)Nc1ccc2nsnc2c1)C(C)C | 41.3* | 5.8 | 20.1 | 0.1 | 40.7 | 6.7
COc1ccc(/C=N\NC(=S)SCN2C(=O)C3CCC(C)(C2=O)C3(C)C)cc1 (stereo unspecified) | -4.1 | 9.5 | 5.0 | 3.7 | -1.6 | .
CCOC(=O)c1sc(NC(=O)CNCc2cccnc2)c(C(=O)OCC)c1C | 36.9* | -4.4 | 11.5 | 8.8 | 32.0 | 0.6
O=C(CSc1nc2ccc(Nc3nc(N4CCOCC4)nc(N4CCOCC4)n3)cc2s1)N1CCOCC1 | 25.4* | 14.5 | 12.0 | 28.0 | 8.6 | 45.5*
COc1ccc(NC(=S)Nc2ccc3nsnc3c2)cc1 | 32.7* | 5.6 | 15.2 | -0.1 | -17.4 | 9.2
CCCc1cc(C(=O)Nc2sc(C)c(CC)c2C#N)no1 | -16.3 | 7.4 | -2.1 | 0.1 | 10.9 | .
C=CCn1c(SCC(=O)c2ccc(F)cc2)nnc1-c1ccc(F)cc1 | . | -30.0 | . | . | . | .
CSC1=NCCN1C(=O)c1c(-c2ccccc2Cl)noc1C | 1.6 | 1.7 | 8.7 | -3.7 | -8.2 | .
O=S(=O)(c1ccc(Cl)cc1)N1CCN(Cc2ccncc2)CC1 | -2.0 | -2.2 | -7.2 | -0.6 | -0.9 | .
CN1CCN(c2ccc(NC(=O)c3ccc(-c4cccc([N+](=O)[O-])c4)o3)cc2)CC1 | 31.4* | -3.4 | 17.1 | -16.5 | 10.7 | 106.2*
SMILES | ASAP1 inh | sPLA2-III inh | ARFGAP1 inhibitor | SKKanGAS inh | Calb FLC | ASAP1 inh confirm
O=C(N/N=C/c1ccc2c(c1)OCO2)c1ccc2c(c1)OCO2 | 4.5 | 7.9 | 15.9 | -4.0 | -1.1 | .
CC(=O)C1C(c2ccc(C)cc2)c2c(n[nH]c2C)CC1(C)O (stereo unspecified) | 43.4* | -1.4 | -10.3 | -5.9 | -10.0 | 1.2
Cc1ccc(NC2=C(N3CCOCC3)C(=O)c3ccccc3C2=O)cc1 | 36.2* | 2.5 | 23.8 | 4.8 | 38.7 | 1.2
Cc1cc(C)n(-c2nc(NCCN(C)C)c3c4c(sc3n2)COC(C)(C)C4)n1 | 4.4 | 1.8 | 0.7 | 12.3 | -44.4 | .
COc1ccc(C(C(=O)N(C)C2CCCC2)N(Cc2ccc(F)cc2)C(=O)c2csc(-c3ccccc3)n2)cc1OC (stereo unspecified) | . | -3.6 | . | . | . | .
O=[N+]([O-])c1ccc(O)c2cccnc12 | -1.9 | -0.2 | 2.3 | -18.7 | 21.5 | .
CC1CCN(C(=O)COC(=O)c2cc3ccccc3cc2O)CC1 | 25.6* | -10.6 | 8.1 | 2.3 | ? | 15.0
CCOC(=O)c1[nH]c(C)c(C(=O)Nc2ccc(C)c(C)c2)c1C | 26.4* | -2.1 | -9.6 | -3.3 | -1.3 | 2.0
CC(C)NC(=O)[C@]1(C#N)CC(=O)N(C)[C@@H]1c1ccccc1 | . | 5.5 | . | . | . | .
COCCN1C(=O)[C@H]2C[C@@]13O[C@H](c1ccccn1)N=C3CC1c3ccccc3C[C@@]12C (stereo partly specified) | -6.5 | 11.0 | -5.7 | . | . | .
CNC(=O)COC(=O)/C=C/c1ccco1 | 27.5* | -5.1 | 5.2 | -3.3 | 29.7 | 8.6
CCn1nc(C(=O)NCc2ccco2)c(Cl)c1Cl | 3.6 | 0.0 | 0.1 | 5.1 | -7.7 | .
COc1ccc(/C=N/NC(=O)Cn2c(Cc3ccc(OC)c(OC)c3)nc3ccccc32)cc1OC | 31.1* | -5.4 | -2.6 | -6.9 | -1.1 | -0.7
Oc1oc(-c2ccccc2Br)nc1C=Nc1ccc(Br)cn1 | 51.0* | 0.4 | 7.8 | 4.8 | -4.4 | 110.0*
COn1c(SC2CCCCC2)nc2ccccc2c1=O | 74.4* | -0.6 | -8.6 | 1.5 | 38.5 | -2.5
Cc1cc(N/N=C/c2ccc(O)cc2O)nc(-c2ccccc2O)n1 | . | . | . | 13.7 | 2.6 | .
COc1ccc(NC(=O)c2ccc(-c3ccccc3C(F)(F)F)o2)cc1 | 25.9* | -10.1 | 11.2 | 0.3 | -8.4 | 10.7
COc1cc(OC)cc(C(=O)N[C@H](C(=O)OCC(=O)c2c[nH]c3ccccc23)C(C)C)c1 | 27.8* | -5.2 | 16.3 | . | . | 12.6
CCNC(=O)/C(C#N)=C/c1c(N2CC(C)OC(C)C2)nc2ccccn2c1=O (stereo unspecified) | 49.3* | 12.1 | -6.3 | -3.2 | 19.5 | 0.5
O=C(Cc1ccc(Br)cc1)NNC(=O)Nc1ccc(Cl)cc1 | 6.3 | -7.7 | 5.5 | 1.9 | 1.9 | .
Cc1ccc(NC(=O)COc2ccc(CCO)cc2-n2nc3ccccc3n2)cc1C | 26.3* | -24.3 | 4.6 | 20.1 | -4.1 | -0.6
Cn1c(N)c(C(C[N+](=O)[O-])c2ccccc2Cl)c(=O)n(C)c1=O (stereo unspecified) | 56.2* | -2.0 | 10.9 | -14.6 | -4.6 | 3.7
Cc1ccc(C=NNC(=O)c2cc(-c3cccnc3)nc3ccccc23)o1 | 24.8* | -16.3 | 3.5 | . | . | 9.9
